# Legend:
# [1] = folding enthalpy; higher = less favourable; fluorescence melt of hairpins on a sequencing array, two-state fit; conditions: sodium 0.088 M
# In short: (§1)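 With Cy3 and quencher oligos annealed, library hairpins on a sequenced MiSeq flow cell were imaged for Cy3 fluorescence in 50 mM Na-HEPES pH 8.0, 25 mM NaCl, in 2.5 °C steps up to 60 °C. Melting temperature and folding enthalpy were derived from bootstrapped two-state fits of signals normalised to pre-quench Cy3 and to control constructs. Four replicates were combined by inverse variance, with fitted temperatures raised by 9.35 °C to match UV melts.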
# [2] = melting temperature; fluorescence melt of hairpins on a sequencing array, two-state fit, raised by 9.35 °C to match UV melts; conditions: sodium 0.088 M
# In short: as §1
sequence,measurement,setting,value
GGGCTGGGAAACTAGCCC (((((.(....).))))),folding enthalpy,[1],-45.3 kcal/mol
same,Tm,[2],58.1 °C
GGGCTTCGAAAGAAACCC (((.(((....))).))),folding enthalpy,[1],-30.2 kcal/mol
same,Tm,[2],49.6 °C
GGGCTTCGAAAGAACCC (((.(((....)))))),folding enthalpy,[1],-28.9 kcal/mol
same,Tm,[2],48.6 °C
GGGCTTGGAAACAGGCTC (.((.((....)).)).),folding enthalpy,[1],-24.4 kcal/mol
same,Tm,[2],38.3 °C
GGGCTTGGAAACAGGTCC ((.(.((....)).).)),folding enthalpy,[1],-27.9 kcal/mol
same,Tm,[2],39.7 °C
GGGGAAGAAATTCCCC ((((((....)))))),folding enthalpy,[1],-30.8 kcal/mol
same,Tm,[2],57.1 °C
GGGGAAGCGAAAGCTCCC (((..(((....)))))),folding enthalpy,[1],-17.8 kcal/mol
same,Tm,[2],59.8 °C
GGGGAAGGAAACCTCCCC (((((.(....).))))),folding enthalpy,[1],-43.9 kcal/mol
same,Tm,[2],47.8 °C
GGGGACACGAAAGTGCCC (((..(((....)))))),folding enthalpy,[1],-20.5 kcal/mol
same,Tm,[2],55.5 °C
GGGGACGAAAGTCCACCC ((((((....)))..))),folding enthalpy,[1],-11.2 kcal/mol
same,Tm,[2],55.2 °C
GGGGACGAAAGTCGCCCC ((((((....)))..))),folding enthalpy,[1],-11 kcal/mol
same,Tm,[2],65.4 °C
GGGGACGAAAGTCTTCCC ((((((....)))..))),folding enthalpy,[1],-17.8 kcal/mol
same,Tm,[2],39.3 °C
GGGGAGCCGAAAGGCCCC (((..(((....)))))),folding enthalpy,[1],-13.2 kcal/mol
same,Tm,[2],61.9 °C
GGGGAGGGAAACCCCCCC ((((.((....)).)))),folding enthalpy,[1],-34.1 kcal/mol
same,Tm,[2],54.5 °C
GGGGATCGAAAGATGCCC (((.(((....))).))),folding enthalpy,[1],-48.8 kcal/mol
same,Tm,[2],59.4 °C
GGGGATGAAAATCCCC ((((((....)))))),folding enthalpy,[1],-33.7 kcal/mol
same,Tm,[2],66.2 °C
GGGGATGCGAAAGCACCC (((..(((....)))))),folding enthalpy,[1],-17.2 kcal/mol
same,Tm,[2],56.2 °C
GGGGATGGAAACGTCCTC (.(((.(....).))).),folding enthalpy,[1],-27 kcal/mol
same,Tm,[2],36.1 °C
GGGGCAGCGAAAGCTCCC (((..(((....)))))),folding enthalpy,[1],-16.7 kcal/mol
same,Tm,[2],56 °C
GGGGCCGAAAGGCCACCC ((((((....)))..))),folding enthalpy,[1],-10.1 kcal/mol
same,Tm,[2],60 °C
GGGGCCGAAAGGCCTCCC ((((((....)))..))),folding enthalpy,[1],-9.22 kcal/mol
same,Tm,[2],54.8 °C
GGGGCCGAAAGGCTACCC ((((((....)))..))),folding enthalpy,[1],-14.8 kcal/mol
same,Tm,[2],53.2 °C
GGGGCGGGAAACCGCCTC (.(((((....))))).),folding enthalpy,[1],-12 kcal/mol
same,Tm,[2],60.5 °C
GGGGCTCGAAAGAGTCCC (((.(((....))).))),folding enthalpy,[1],-42.8 kcal/mol
same,Tm,[2],67.7 °C
GGGGGATCGAAAGATCCC (((..(((....)))))),folding enthalpy,[1],-8.42 kcal/mol
same,Tm,[2],59.9 °C
GGGGGCGGAAACACCCCC (((((.(....).))))),folding enthalpy,[1],-39.3 kcal/mol
same,Tm,[2],56.9 °C
GGGGGGGGAAACCTCCCC ((((.((....)).)))),folding enthalpy,[1],-34 kcal/mol
same,Tm,[2],59.9 °C
GGGGGTCGAAAGACTCCC (((.(((....))).))),folding enthalpy,[1],-43.5 kcal/mol
same,Tm,[2],63.4 °C
GGGGGTTCGAAAGAACCC (((..(((....)))))),folding enthalpy,[1],-7.33 kcal/mol
same,Tm,[2],58.9 °C
GGGGTAACGAAAGTTCCC (((..(((....)))))),folding enthalpy,[1],-23.8 kcal/mol
same,Tm,[2],49.9 °C
GGGGTAGGAAACTGCCCC ((((.((....)).)))),folding enthalpy,[1],-47.3 kcal/mol
same,Tm,[2],57.2 °C
GGGGTAGGAAACTGTCCC (((..((....))..))),folding enthalpy,[1],-25.5 kcal/mol
same,Tm,[2],36.2 °C
GGGGTATCGAAAGATCCC (((..(((....)))))),folding enthalpy,[1],-22.4 kcal/mol
same,Tm,[2],50.4 °C
GGGGTCGAAAGACAACCC ((((((....)))..))),folding enthalpy,[1],-21.2 kcal/mol
same,Tm,[2],48.8 °C
GGGGTCGAAAGACCGCCC ((((((....)))..))),folding enthalpy,[1],-11.3 kcal/mol
same,Tm,[2],52.7 °C
GGGGTCGAAAGACGTCCC ((((((....)))..))),folding enthalpy,[1],-18.5 kcal/mol
same,Tm,[2],42.4 °C
GGGGTCGAAAGACTACCC ((((((....)))..))),folding enthalpy,[1],-18 kcal/mol
same,Tm,[2],45.2 °C
GGGGTCGGAAACAACCCC (((((.(....).))))),folding enthalpy,[1],-31.7 kcal/mol
same,Tm,[2],48.3 °C
GGGGTCGGAAACGGCTCC ((.(.((....)).).)),folding enthalpy,[1],-42.8 kcal/mol
same,Tm,[2],49.6 °C
GGGGTCTCGAAAGAGCCC (((..(((....)))))),folding enthalpy,[1],-28.6 kcal/mol
same,Tm,[2],58.9 °C
GGGGTGGGAAACCGTCCC (((..((....))..))),folding enthalpy,[1],-18.5 kcal/mol
same,Tm,[2],45.2 °C
GGGGTTCGAAAGAATCCC (((.(((....))).))),folding enthalpy,[1],-43.8 kcal/mol
same,Tm,[2],58.6 °C
GGGGTTGCGAAAGCACCC (((..(((....)))))),folding enthalpy,[1],-19 kcal/mol
same,Tm,[2],59.5 °C
GGGGTTGGAAACAACTCC ((.((((....)))).)),folding enthalpy,[1],-37.5 kcal/mol
same,Tm,[2],51.3 °C
GGGGTTGGAAACAGCTCC ((.(.((....)).).)),folding enthalpy,[1],-24.6 kcal/mol
same,Tm,[2],37 °C
GGGGTTGGAAACAGTCCC (((..((....))..))),folding enthalpy,[1],-24.5 kcal/mol
same,Tm,[2],36 °C
GGGGTTGGAAACGACCCC (((((.(....).))))),folding enthalpy,[1],-49.1 kcal/mol
same,Tm,[2],57.8 °C
GGGTAACGAAAGTTGCCC (((.(((....))).))),folding enthalpy,[1],-49.4 kcal/mol
same,Tm,[2],59.6 °C
GGGTAAGCGAAAGCTCCC (((..(((....)))))),folding enthalpy,[1],-20.6 kcal/mol
same,Tm,[2],47.8 °C
GGGTACGAAAGTAACCC ((((((....))).))),folding enthalpy,[1],-26.9 kcal/mol
same,Tm,[2],54.3 °C
GGGTACGAAAGTAACCCC ((((((....)))..))),folding enthalpy,[1],-21.9 kcal/mol
same,Tm,[2],54.2 °C
GGGTACGAAAGTACTCCC ((((((....)))..))),folding enthalpy,[1],-13.4 kcal/mol
same,Tm,[2],45.6 °C
GGGTACGAAAGTATGCCC ((((((....)))..))),folding enthalpy,[1],-16 kcal/mol
same,Tm,[2],37.3 °C
GGGTACGGAAACATACCC (((((.(....).))))),folding enthalpy,[1],-33.1 kcal/mol
same,Tm,[2],40.2 °C
GGGTACGGAAACGCACCC ((((.((....)).)))),folding enthalpy,[1],-49.4 kcal/mol
same,Tm,[2],52.3 °C
GGGTAGACGAAAGTCCCC (((..(((....)))))),folding enthalpy,[1],-18.6 kcal/mol
same,Tm,[2],46.5 °C
GGGTAGGGAAACCTATCC ((.((((....)))).)),folding enthalpy,[1],-29.7 kcal/mol
same,Tm,[2],46.6 °C
GGGTAGTCGAAAGACCCC (((..(((....)))))),folding enthalpy,[1],-20.5 kcal/mol
same,Tm,[2],45.4 °C
GGGTATCCGAAAGGACCC (((..(((....)))))),folding enthalpy,[1],-18.6 kcal/mol
same,Tm,[2],43.9 °C
GGGTATGGAAACACACCC ((((.((....)).)))),folding enthalpy,[1],-29.8 kcal/mol
same,Tm,[2],42.8 °C
GGGTCACGAAAGTGCCCC (((.(((....))).))),folding enthalpy,[1],-27.4 kcal/mol
same,Tm,[2],63 °C
GGGTCAGGAAACTGACTC (.(((((....))))).),folding enthalpy,[1],-30.7 kcal/mol
same,Tm,[2],51.8 °C
GGGTCATCGAAAGATCCC (((..(((....)))))),folding enthalpy,[1],-20.3 kcal/mol
same,Tm,[2],34.5 °C
GGGTCCCCGAAAGGGCCC (((..(((....)))))),folding enthalpy,[1],-23.1 kcal/mol
same,Tm,[2],56 °C
GGGTCCGAAAGGATCCC ((((((....))).))),folding enthalpy,[1],-31.5 kcal/mol
same,Tm,[2],60.1 °C
GGGTCCGGAAACAGACCC (((((.(....).))))),folding enthalpy,[1],-44.5 kcal/mol
same,Tm,[2],49.5 °C
GGGTCCGGAAACGGGTCC ((..(((....)))..)),folding enthalpy,[1],-27.6 kcal/mol
same,Tm,[2],50.1 °C
GGGTCGGCGAAAGCCCCC (((..(((....)))))),folding enthalpy,[1],-13.9 kcal/mol
same,Tm,[2],46.1 °C
GGGTCGGGAAACCAACCC ((((.((....)).)))),folding enthalpy,[1],-35.2 kcal/mol
same,Tm,[2],47.1 °C
GGGTCGGGAAACTGACCC (((((.(....).))))),folding enthalpy,[1],-51.9 kcal/mol
same,Tm,[2],57.5 °C
GGGTCGTCGAAAGACCCC (((..(((....)))))),folding enthalpy,[1],-21.6 kcal/mol
same,Tm,[2],52.6 °C
GGGTCTGCGAAAGCACCC (((..(((....)))))),folding enthalpy,[1],-17.5 kcal/mol
same,Tm,[2],44.2 °C
GGGTCTGGAAACAGGTCC ((..(((....)))..)),folding enthalpy,[1],-27.8 kcal/mol
same,Tm,[2],39.9 °C
GGGTCTGGAAACGGACTC (.(((.(....).))).),folding enthalpy,[1],-28.3 kcal/mol
same,Tm,[2],37.5 °C
GGGTGACCGAAAGGTCCC (((..(((....)))))),folding enthalpy,[1],-12.5 kcal/mol
same,Tm,[2],51.6 °C
GGGTGAGAAATCACCC ((((((....)))))),folding enthalpy,[1],-37.1 kcal/mol
same,Tm,[2],61.6 °C
GGGTGAGGAAACCCACCC (((((.(....).))))),folding enthalpy,[1],-50.9 kcal/mol
same,Tm,[2],51.7 °C
GGGTGAGGAAACTTGCCC (((..((....))..))),folding enthalpy,[1],-22.9 kcal/mol
same,Tm,[2],43.5 °C
GGGTGCACGAAAGTGCCC (((..(((....)))))),folding enthalpy,[1],-12.9 kcal/mol
same,Tm,[2],52.6 °C
GGGTGCCGAAAGGCTCCC (((.(((....))).))),folding enthalpy,[1],-20.6 kcal/mol
same,Tm,[2],69.1 °C
GGGTGCGAAAGCAGACCC ((((((....)))..))),folding enthalpy,[1],-20.4 kcal/mol
same,Tm,[2],54.7 °C
GGGTGCGAAAGCAGTCCC ((((((....)))..))),folding enthalpy,[1],-14.6 kcal/mol
same,Tm,[2],50.5 °C
GGGTGCGCGAAAGCGCCC (((..(((....)))))),folding enthalpy,[1],-10.8 kcal/mol
same,Tm,[2],55.5 °C
GGGTGCGGAAACGCATCC ((.((((....)))).)),folding enthalpy,[1],-29.8 kcal/mol
same,Tm,[2],64.7 °C
GGGTGGAAACACCC (((((....))))),folding enthalpy,[1],-28.2 kcal/mol
same,Tm,[2],63.5 °C
GGGTGGGGAAACCTACCC ((((.((....)).)))),folding enthalpy,[1],-41.4 kcal/mol
same,Tm,[2],54.5 °C
GGGTGGGGAAACTCACCC (((((.(....).))))),folding enthalpy,[1],-49.8 kcal/mol
same,Tm,[2],55.4 °C
GGGTGGGGAAACTCGCCC (((.(.(....).).))),folding enthalpy,[1],-30.9 kcal/mol
same,Tm,[2],47.6 °C
GGGTGGTCGAAAGACCCC (((..(((....)))))),folding enthalpy,[1],-15.8 kcal/mol
same,Tm,[2],53.4 °C
GGGTGTGGAAACACGCTC (.(.(((....))).).),folding enthalpy,[1],-17.8 kcal/mol
same,Tm,[2],56.7 °C
GGGTGTGGAAACGCACTC (.(((.(....).))).),folding enthalpy,[1],-24 kcal/mol
same,Tm,[2],47.9 °C
